Reference: ChEMBL document CHEMBL1158538, “(-)-Menthylamine derivatives as potent and selective antagonists of transient receptor potential melastatin type-8 (TRPM8) channels” (Bioorg Med Chem Lett, 2010)

Assays:
[1] = biological target: T1, Transient receptor potential cation channel subfamily M member 8 (Rattus norvegicus, UniProt Q8R455); assay: Antagonist activity at rat TRMP8 receptor expressed in HEK293 cells assessed as icilin-induced calcium elevation; type: functional, cell-based
Summary of the method: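 HEK-293 cells stably expressing rat TRPM8 received compound 5 min before icilin (0.25 µM). Inhibition of the intracellular Ca2+ elevation was measured. IC50 given as mean ± SEM of N = 3.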

[2] = biological target: T1, Transient receptor potential cation channel subfamily M member 8; assay: Antagonist activity at rat TRMP8 receptor expressed in HEK293 cells assessed as menthol-induced calcium elevation; type: functional, cell-based
Summary of the method: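 Rat TRPM8-transfected HEK-293 cells were pretreated with compound for 5 min, then challenged with menthol (20 µM). Block of the Ca2+ rise gave IC50 (means ± SEM, N = 3).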

[3] = biological target: T2, Transient receptor potential cation channel subfamily V member 1 (Homo sapiens, UniProt Q8NER1); assay: Agonist activity at human TRPV1 receptor expressed in HEK293 cells assessed as intracellular calcium stimulation relative to inomycin; type: functional, cell-based
T2 sequence (Q8NER1 whole entry): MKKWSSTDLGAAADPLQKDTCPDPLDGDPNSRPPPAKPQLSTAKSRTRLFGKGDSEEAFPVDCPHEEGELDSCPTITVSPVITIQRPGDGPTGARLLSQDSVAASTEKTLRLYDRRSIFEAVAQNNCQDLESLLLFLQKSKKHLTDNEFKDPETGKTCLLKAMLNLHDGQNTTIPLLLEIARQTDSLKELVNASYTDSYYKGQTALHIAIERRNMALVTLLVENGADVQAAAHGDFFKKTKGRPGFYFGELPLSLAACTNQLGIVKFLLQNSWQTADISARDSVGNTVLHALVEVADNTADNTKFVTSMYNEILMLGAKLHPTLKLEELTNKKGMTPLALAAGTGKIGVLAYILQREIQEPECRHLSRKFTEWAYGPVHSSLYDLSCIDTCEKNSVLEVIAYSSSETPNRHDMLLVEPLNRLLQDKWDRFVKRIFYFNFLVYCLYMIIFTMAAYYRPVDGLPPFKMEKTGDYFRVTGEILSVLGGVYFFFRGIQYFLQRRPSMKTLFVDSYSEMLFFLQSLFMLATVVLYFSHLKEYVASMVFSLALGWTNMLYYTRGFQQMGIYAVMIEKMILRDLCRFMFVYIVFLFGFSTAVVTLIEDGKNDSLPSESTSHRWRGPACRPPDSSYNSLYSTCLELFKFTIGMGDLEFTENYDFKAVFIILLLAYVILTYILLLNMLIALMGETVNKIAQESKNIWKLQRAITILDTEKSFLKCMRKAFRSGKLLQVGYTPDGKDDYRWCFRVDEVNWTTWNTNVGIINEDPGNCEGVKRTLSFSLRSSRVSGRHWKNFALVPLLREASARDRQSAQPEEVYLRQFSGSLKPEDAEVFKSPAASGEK
Summary of the method: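 Ca2+ elevation in HEK-293 cells stably expressing human TRPV1, expressed as percent of the ionomycin ([…]) response. Not measurable if below 10%. Mean ± SEM, N = 3.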

[4] = biological target: Transient receptor potential cation channel subfamily A member 1 (Rattus norvegicus, UniProt Q6RI86); assay: Agonist activity at rat TRPA1 receptor expressed in HEK293 cells assessed as intracellular calcium stimulation; type: functional, cell-based
Transient receptor potential cation channel subfamily A member 1, sequence (Q6RI86 whole entry): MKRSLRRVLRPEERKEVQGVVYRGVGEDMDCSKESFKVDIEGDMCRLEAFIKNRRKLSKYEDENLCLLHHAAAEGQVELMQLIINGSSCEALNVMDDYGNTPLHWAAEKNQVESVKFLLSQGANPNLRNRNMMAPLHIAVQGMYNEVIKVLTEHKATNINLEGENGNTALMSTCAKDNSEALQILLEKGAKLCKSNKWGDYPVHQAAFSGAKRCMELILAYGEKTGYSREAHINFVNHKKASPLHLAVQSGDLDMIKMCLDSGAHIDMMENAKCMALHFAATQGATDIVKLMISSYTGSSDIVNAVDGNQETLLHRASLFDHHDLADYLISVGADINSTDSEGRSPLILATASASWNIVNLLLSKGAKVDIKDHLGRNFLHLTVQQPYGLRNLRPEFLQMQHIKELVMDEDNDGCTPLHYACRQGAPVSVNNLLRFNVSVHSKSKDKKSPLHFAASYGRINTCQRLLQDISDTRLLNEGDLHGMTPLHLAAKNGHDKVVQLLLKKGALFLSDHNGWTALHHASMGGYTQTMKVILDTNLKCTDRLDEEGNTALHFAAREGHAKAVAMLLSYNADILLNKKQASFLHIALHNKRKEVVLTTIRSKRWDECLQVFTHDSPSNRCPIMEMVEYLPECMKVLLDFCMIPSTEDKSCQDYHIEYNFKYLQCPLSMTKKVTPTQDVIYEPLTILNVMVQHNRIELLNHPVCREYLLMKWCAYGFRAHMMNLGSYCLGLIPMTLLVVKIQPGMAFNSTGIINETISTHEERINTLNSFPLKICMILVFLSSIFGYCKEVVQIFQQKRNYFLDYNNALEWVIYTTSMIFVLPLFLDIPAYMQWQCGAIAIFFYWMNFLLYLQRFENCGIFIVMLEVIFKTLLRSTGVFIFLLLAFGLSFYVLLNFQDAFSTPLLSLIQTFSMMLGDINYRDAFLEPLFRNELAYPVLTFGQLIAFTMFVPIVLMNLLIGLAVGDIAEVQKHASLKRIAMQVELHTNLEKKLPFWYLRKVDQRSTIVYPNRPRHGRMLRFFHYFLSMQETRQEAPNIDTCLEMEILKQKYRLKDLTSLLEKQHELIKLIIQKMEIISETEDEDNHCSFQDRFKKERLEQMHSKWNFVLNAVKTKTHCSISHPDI
Summary of the method: (§1)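 Stably transfected HEK-293 lines (human TRPV1 or rat TRPA1) exposed to compound; rise in intracellular Ca2+ recorded. Non-transfected HEK-293 cells served as control. EC50 reported as mean ± SEM, N = 3.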

[5] = biological target: Transient receptor potential cation channel subfamily A member 1 (Rattus norvegicus) (UniProt Q6RI86); assay: Agonist activity at rat TRPA1 receptor expressed in HEK293 cells assessed as intracellular calcium stimulation relative to isothiocyanate; type: functional, cell-based
Transient receptor potential cation channel subfamily A member 1 (Rattus norvegicus), sequence (Q6RI86 whole entry): as above
Summary of the method: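 Intracellular Ca2+ rise in HEK-293 cells stably transfected with rat TRPA1, given as percent of the response to allyl isothiocyanate (100 µM). Efficacy under 10% scored not measurable. N = 3, mean ± SEM.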

[6] = biological target: T2, Transient receptor potential cation channel subfamily V member 1; assay: Agonist activity at human TRPV1 receptor expressed in HEK293 cells assessed as intracellular calcium stimulation; type: functional, cell-based; summary of the method: as §1
LNCaP = assay: Induction of apoptosis in human LNCAP cells assessed as caspase 3/7 release at 1 uM; type: functional
Summary of the method: (§2)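 Prostate carcinoma cells (LNCaP, high TRPM8; DU-145, negligible TRPM8) were treated at 1 µM. Apoptosis was read as caspase 3/7 release in arbitrary units. Anti-FAS antibody plus camptothecin served as reference. Means ± SD, N = 3 experiments.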

DU-145 = assay: Induction of apoptosis in human DU145 cells assessed as caspase 3/7 release at 1 uM; type: functional; summary of the method: as §2

T1 sequence (Q8R455 whole entry): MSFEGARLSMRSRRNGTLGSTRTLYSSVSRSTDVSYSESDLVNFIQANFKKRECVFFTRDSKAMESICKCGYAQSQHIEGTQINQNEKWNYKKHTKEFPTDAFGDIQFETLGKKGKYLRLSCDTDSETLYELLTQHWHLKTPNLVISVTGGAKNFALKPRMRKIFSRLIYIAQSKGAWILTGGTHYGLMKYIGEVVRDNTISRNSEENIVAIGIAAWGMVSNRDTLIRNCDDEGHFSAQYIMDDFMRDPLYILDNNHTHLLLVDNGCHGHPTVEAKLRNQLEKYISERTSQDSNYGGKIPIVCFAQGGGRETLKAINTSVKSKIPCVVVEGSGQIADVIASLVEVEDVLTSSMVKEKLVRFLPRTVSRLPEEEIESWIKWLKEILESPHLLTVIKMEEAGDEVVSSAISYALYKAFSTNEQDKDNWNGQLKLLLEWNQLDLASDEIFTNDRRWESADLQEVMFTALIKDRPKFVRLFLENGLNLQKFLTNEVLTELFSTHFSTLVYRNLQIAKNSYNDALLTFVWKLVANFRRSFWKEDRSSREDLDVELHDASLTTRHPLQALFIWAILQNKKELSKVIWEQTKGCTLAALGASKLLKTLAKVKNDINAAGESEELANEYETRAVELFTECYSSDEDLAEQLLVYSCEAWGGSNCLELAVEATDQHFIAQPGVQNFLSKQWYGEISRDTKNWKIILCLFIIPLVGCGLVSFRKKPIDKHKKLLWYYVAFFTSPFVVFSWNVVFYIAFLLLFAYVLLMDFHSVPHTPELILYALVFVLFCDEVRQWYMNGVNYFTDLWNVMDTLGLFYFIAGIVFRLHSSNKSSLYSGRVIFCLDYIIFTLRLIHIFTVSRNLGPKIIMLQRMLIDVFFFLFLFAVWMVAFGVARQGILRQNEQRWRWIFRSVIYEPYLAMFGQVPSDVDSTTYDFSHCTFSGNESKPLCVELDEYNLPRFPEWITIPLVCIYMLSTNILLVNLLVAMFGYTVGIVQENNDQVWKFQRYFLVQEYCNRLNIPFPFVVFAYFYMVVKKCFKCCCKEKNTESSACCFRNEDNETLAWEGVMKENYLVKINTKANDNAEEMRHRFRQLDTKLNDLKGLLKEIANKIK

Row | IC50 [1] | IC50 [2] | Efficacy [3] | EC50 [4] | Efficacy [5] | EC50 [6] | SMILES | Activity (LNCaP) | Activity (DU-145)
1 | 400 nM | 400 nM | 8% | 0.4 µM | 42.8% |  | CC(C)[C@@H]1CC[C@@H](C)C[C@H]1NC(=O)CCCCCCc1ccccc1 |  | 
2 | > 100000 nM | 60600 nM | 4.4% |  | < 10% |  | CCCCCCCC/C=C\CCCCCCCC(=O)N[C@@H]1C[C@H](C)CC[C@H]1C(C)C |  | 
3 | 19800 nM | 30500 nM | 63.2% |  | < 10% | 0.23 µM | COc1cc(CNC(=O)N[C@@H]2C[C@H](C)CC[C@H]2C(C)C)ccc1O |  | 
4 | 500 nM | 1500 nM | 22.6% | 30 µM | 309% | 19.2 µM | CC(C)[C@@H]1CC[C@@H](C)C[C@H]1NC(=O)Oc1cccc(Cl)c1 |  | 
5 | 1600 nM | 700 nM | 53.8% | 40.2 µM | 223% | 4.1 µM | CC(C)[C@@H]1CC[C@@H](C)C[C@H]1NC(=O)c1ccc(Cl)cc1 |  | 
6 | 60800 nM | 97600 nM | 27.4% | 4.9 µM | 138% | 0.25 µM | CC(C)[C@@H]1CC[C@@H](C)C[C@H]1NC(=O)c1ccc(C(C)(C)C)cc1 |  | 
7 | 1500 nM | 50 nM | 50.9% | 31 µM | 282% | 7.1 µM | CC(C)[C@@H]1CC[C@@H](C)C[C@H]1NC(=O)Oc1cccc(-c2ccccc2)c1 |  | 
8 | > 100000 nM | > 100000 nM | 24.4% | 11.2 µM | 159% | 1 µM | CC(C)[C@@H]1CC[C@@H](C)C[C@H]1NC(=O)NC12CC3CC(CC(C3)C1)C2 |  | 
9 | 50 nM | 20 nM | 7.8% | 4.1 µM | 34.7% |  | CC(C)[C@@H]1CC[C@@H](C)C[C@H]1NC(=O)c1ccc(-c2ccccc2)cc1 | 58576 a.u. | 9770 a.u.
10 | 3300 nM | 5900 nM | 16.3% | 36.7 µM | 273% | 5.8 µM | CC(C)[C@@H]1CC[C@@H](C)C[C@H]1NC(=O)Oc1cccc(C(C)(C)C)c1 |  | 
11 | 31000 nM | 15800 nM | 12.7% |  | < 10% | 52.2 µM | CC(C)[C@@H]1CC[C@@H](C)C[C@H]1NC(=O)NCCc1c[nH]c2ccc(O)cc12 |  | 
12 | 600 nM | 300 nM | 7.4% | 13.8 µM | 220% |  | CC(C)[C@@H]1CC[C@@H](C)C[C@H]1NC(=O)Oc1cccc(C(F)(F)F)c1 |  | 
13 | 2500 nM | 2200 nM | 5.4% |  | < 10% |  | Cc1ccc(C(=O)N[C@@H]2C[C@H](C)CC[C@H]2C(C)C)cc1 |  | 
14 | 7400 nM | 700 nM | 4.4% | 6.7 µM | 87.2% |  | CC(C)[C@@H]1CC[C@@H](C)C[C@H]1NC(=O)Oc1ccc(-c2ccccc2)cc1 |  | 
15 | 4100 nM | 800 nM | 15.1% | 7.1 µM | 181% | 42.8 µM | CC(C)[C@@H]1CC[C@@H](C)C[C@H]1NC(=O)Oc1ccc(Cl)cc1 |  | 
16 | 500 nM | 400 nM | 5.5% | 26.7 µM | 67% |  | CC(C)[C@@H]1CC[C@@H](C)C[C@H]1NC(=O)CCCCCCCc1ccccc1 |  | 
17 | 9600 nM | 12800 nM | 9.6% |  | < 10% |  | COc1ccc(C(=O)N[C@@H]2C[C@H](C)CC[C@H]2C(C)C)cc1 |  | 
18 | 2600 nM | 2200 nM | 46.6% | 3.2 µM | 135% | 53.8 µM | COc1ccc(OC(=O)N[C@@H]2C[C@H](C)CC[C@H]2C(C)C)cc1 |  | 
19 | 700 nM | 1100 nM | 3.4% | 0.7 µM | 73.9% |  | Cc1ccc(OC(=O)N[C@@H]2C[C@H](C)CC[C@H]2C(C)C)cc1 |  | 
20 | 700 nM | 200 nM | 3.3% | 3 µM | 88.9% |  | CC(C)[C@@H]1CC[C@@H](C)C[C@H]1NC(=O)Oc1ccc(C(F)(F)F)cc1 |  | 
21 | 2100 nM | 2800 nM | 41.9% |  | < 10% | 7.6 µM | CC(C)[C@@H]1CC[C@@H](C)C[C@H]1NC(=O)c1cccc(Cl)c1 |  | 

Row | SMILES | IC50 [1] | IC50 [2] | Efficacy [3] | EC50 [4] | Efficacy [5] | EC50 [6] | Activity (LNCaP) | Activity (DU-145)
22 | CC(C)[C@@H]1CC[C@@H](C)C[C@H]1NC(=O)Oc1ccc(C(C)(C)C)cc1 | 80 nM | 100 nM | 23.8% | 11.7 µM | 76% | 18.3 µM |  | 
